Results on 5 compounds are retold here after ChEMBL document CHEMBL1136016, “Synthesis, biological activity, and molecular modeling investigation of new pyrazolo[4,3-e]-1,2,4-triazolo[1,5-c]pyrimidine derivatives as human A(3) adenosine receptor antagonists” (J Med Chem, 2002).

The target in assay [1] is T1, Adenosine receptor A1 (Homo sapiens, UniProt P30542).
T1 sequence (P30542 whole entry): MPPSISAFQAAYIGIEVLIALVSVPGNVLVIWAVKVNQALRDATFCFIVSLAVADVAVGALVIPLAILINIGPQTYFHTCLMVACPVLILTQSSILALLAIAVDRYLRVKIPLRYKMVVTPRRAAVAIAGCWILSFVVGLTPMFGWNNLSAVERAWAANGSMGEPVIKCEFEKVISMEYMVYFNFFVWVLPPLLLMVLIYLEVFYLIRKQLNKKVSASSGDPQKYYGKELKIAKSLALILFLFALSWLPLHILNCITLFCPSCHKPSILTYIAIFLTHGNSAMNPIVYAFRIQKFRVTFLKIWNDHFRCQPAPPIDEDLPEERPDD
The assay can be described thus: Displacement of [3H]DPCPX from human Adenosine A1 receptor expressed in CHO cells; range 738-961. Format: cell-based. The essentials:
(§1)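 Human recombinant A1 receptor in CHO cell membranes, resuspended in 50 mM Tris HCl pH 7.4. Displacement run 120 min at 25 °C with 1 nM [3H]DPCPX, 50 µg protein per assay, and at least six to eight test concentrations. Nonspecific binding defined with CHA. Bound and free separated on glass-fiber filters; filter radioactivity counted. n = 3-6.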
For orientation: In a radioligand displacement assay an active substance lowers the binding of a labelled ligand.

Assay [2] concerns the target T2, Adenosine receptor A2b (Homo sapiens, UniProt P29275).
T2 sequence (P29275 whole entry): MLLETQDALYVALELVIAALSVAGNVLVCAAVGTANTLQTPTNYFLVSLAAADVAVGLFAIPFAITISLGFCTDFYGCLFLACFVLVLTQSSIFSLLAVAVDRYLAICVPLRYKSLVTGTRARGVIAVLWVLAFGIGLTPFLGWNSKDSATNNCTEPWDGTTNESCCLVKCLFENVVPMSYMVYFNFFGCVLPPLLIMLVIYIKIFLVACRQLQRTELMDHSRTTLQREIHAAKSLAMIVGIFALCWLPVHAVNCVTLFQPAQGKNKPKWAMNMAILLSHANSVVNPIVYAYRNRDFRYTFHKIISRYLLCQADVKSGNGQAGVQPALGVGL
The assay can be described thus: Displacement of [3H]DPCPX from human Adenosine A2B receptor expressed in HEK293 cells; range 40-69. Format: cell-based. The essentials:
(§2)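 Membranes from HEK-293 cells with human recombinant A2B receptor. Incubation 60 min at 25 °C in 50 mM Tris HCl, 10 mM MgCl2, 1 mM EDTA, 0.1 mM benzamidine, pH 7.4, with 2 IU/mL adenosine deaminase and 40 nM [3H]DPCPX. At least six to eight test concentrations. Nonspecific binding defined with NECA. n = 3-6.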

The target of assay [3] is T3, Adenosine receptor A3 (Homo sapiens, UniProt P0DMS8).
T3 sequence (P0DMS8 whole entry): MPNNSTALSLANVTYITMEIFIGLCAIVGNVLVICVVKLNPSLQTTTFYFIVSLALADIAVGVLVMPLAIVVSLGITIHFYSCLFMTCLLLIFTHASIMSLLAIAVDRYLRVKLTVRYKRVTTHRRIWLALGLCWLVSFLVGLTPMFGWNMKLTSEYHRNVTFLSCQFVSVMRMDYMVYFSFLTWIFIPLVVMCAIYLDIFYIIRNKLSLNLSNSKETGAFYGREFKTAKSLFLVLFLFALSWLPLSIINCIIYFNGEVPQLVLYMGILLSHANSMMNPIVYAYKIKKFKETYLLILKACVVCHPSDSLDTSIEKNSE
The assay can be described thus: Displacement of [3H]MRE3008-F20 from human Adenosine A3 receptor expressed in HEK cells; range 0.22-0.40. The assay is classed as cell-based, HEK293.

Assay [4] has as its target T4, Adenosine receptor A2a (Homo sapiens, UniProt P29274). The assay can be described thus: Displacement of [3H]SCH-58,261 from human Adenosine A2A receptor expressed in HEK293 cells; range 543-820. The assay is classed as cell-based.
In assay [5] the target is Adenosine receptors; A2b & A3 (Homo sapiens) (UniProt P29275+P0DMS8). Description: Selectivity ratio (h2B/hA3). The assay is classed as protein assay.
Assay [6] deals with Adenosine receptors; A1 & A3 (Homo sapiens) (UniProt P30542+P0DMS8). The assay can be described thus: Selectivity ratio (hA1/hA3). Format: protein assay.
Assay [7] deals with T1, Adenosine receptor A1. Description: Displacement of [3H]DPCPX from human Adenosine A1 receptor expressed in CHO cells; range 379-535. Format: cell-based. The gist of the method:
as §1

Assay [8] has as its target T3, Adenosine receptor A3. The assay can be described thus: Inhibition of IB-MECA agonist-mediated cAMP production in CHO cell membranes expressing human Adenosine A3 receptor; range 3.0-10.8. Format: functional, cell-based. Background: cAMP levels reflect the balance of adenylyl cyclase and phosphodiesterase activity.
Assay [9] addresses T3, Adenosine receptor A3. Description: Displacement of [3H]MRE3008-F20 from human Adenosine A3 receptor expressed in HEK cells; range 0.59-0.83. The assay is classed as cell-based, HEK293.
The target in assay [10] is T4, Adenosine receptor A2a. Description: Displacement of [3H]SCH-58261 from human Adenosine A2A receptor expressed in HEK293 cells; range 146-220. The assay is classed as cell-based.
The target of assay [11] is T2, Adenosine receptor A2b. The assay can be described thus: Displacement of [3H]DPCPX from human Adenosine A2B receptor expressed in HEK293 cells; range 187-265. Format: cell-based. The gist of the method:
as §2

The target in assay [12] is T2, Adenosine receptor A2b. The assay can be described thus: Displacement of [3H]DPCPX from human Adenosine A2B receptor expressed in HEK293 cells; range 183-278. Format: cell-based. The essentials:
as §2

The target in assay [13] is T3, Adenosine receptor A3. Description: Inhibition of IB-MECA agonist-mediated cAMP production in CHO cell membranes expressing human Adenosine A3 receptor; range 2.0-4.3. Format: functional, cell-based.
Assay [14] deals with T1, Adenosine receptor A1. Description: Displacement of [3H]DPCPX from human Adenosine A1 receptor expressed in CHO cells; range 262-814. The assay is classed as cell-based. The note with it: in the assay text read “range 602-814” for “range 262-814”. The gist of the method:
as §1

Assay [15] concerns the target T3, Adenosine receptor A3. The assay can be described thus: Displacement of [3H]MRE3008-F20 from human Adenosine A3 receptor expressed in HEK cells; range 0.28-0.41. The assay is classed as cell-based, HEK293.
In assay [16] the target is T4, Adenosine receptor A2a. Description: Displacement of [3H]SCH-58261 from human Adenosine A2A receptor expressed in HEK293 cells; range 103-140. Format: cell-based.
Assay [17] deals with T1, Adenosine receptor A1. Description: Displacement of [3H]DPCPX from human Adenosine A1 receptor expressed in CHO cells; range 885-1163. The assay is classed as cell-based. The essentials: as §1
Assay [18] has as its target T2, Adenosine receptor A2b. Description: Displacement of [3H]DPCPX from human Adenosine A2B receptor expressed in HEK293 cells; range 128-156. Format: cell-based. The essentials: as §2
Assay [19] addresses T4, Adenosine receptor A2a. Description: Displacement of [3H]SCH-58261 from human Adenosine A2A receptor expressed in HEK293 cells; range 552-839. The assay is classed as cell-based.
The target of assay [20] is T3, Adenosine receptor A3. Description: Inhibition of IB-MECA agonist-mediated cAMP production in CHO cell membranes expressing human Adenosine A3 receptor; range 1.8-5.6. The assay is classed as functional, cell-based.
In assay [21] the target is T3, Adenosine receptor A3. Description: biochemical.
The target of assay [22] is T2, Adenosine receptor A2b. Description: Displacement of [3H]-DPCPX from human Adenosine A2B receptor expressed in HEK293 cells; range 125-218. The assay is classed as cell-based. The essentials:
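HEK-293 membranes expressing the human receptor were incubated 60 min at 25 °C. Six to eight test concentrations were used. Nonspecific binding was set with NECA. n = 3-6.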

Assay [23] has as its target T1, Adenosine receptor A1. The assay can be described thus: Displacement of [3H]DPCPX from human Adenosine A1 receptor expressed in CHO cells; range 180-345. The assay is classed as cell-based. The gist of the method: as §1
For assay [24], the target named is T4, Adenosine receptor A2a. The assay can be described thus: Displacement of [3H]SCH-58261 from human Adenosine A2A receptor expressed in HEK293 cells; range 73-138. Format: cell-based.
Assay [25] has as its target T3, Adenosine receptor A3. Description: biochemical. The source holds these as a separate data set.

T4 sequence (P29274 whole entry): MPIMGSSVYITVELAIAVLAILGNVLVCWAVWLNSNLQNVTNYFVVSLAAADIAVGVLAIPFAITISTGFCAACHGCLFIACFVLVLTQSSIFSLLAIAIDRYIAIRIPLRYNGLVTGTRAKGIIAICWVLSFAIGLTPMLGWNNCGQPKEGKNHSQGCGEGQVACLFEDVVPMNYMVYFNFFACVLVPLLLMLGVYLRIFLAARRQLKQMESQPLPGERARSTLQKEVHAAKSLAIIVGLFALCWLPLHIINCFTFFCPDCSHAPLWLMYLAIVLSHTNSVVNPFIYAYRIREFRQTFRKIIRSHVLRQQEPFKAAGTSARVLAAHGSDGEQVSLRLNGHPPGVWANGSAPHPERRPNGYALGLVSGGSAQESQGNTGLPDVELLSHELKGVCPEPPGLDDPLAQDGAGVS

Take `CCCn1cc2c(nc(NC(=O)Nc3ccc4c(c3)OCO4)n3nc(-c4ccco4)nc23)n1`: the Ki (in general, the equilibrium dissociation constant of an inhibitor or competing ligand from its target) worked out at 0.842 µM at Adenosine receptor A1 [1], 0.053 µM at Adenosine receptor A2b [2], 0.0003 µM on Adenosine receptor A3 [3] and 0.667 µM at Adenosine receptor A2a [4]. Further, the Ratio is 177 in [5] and 2810 in assay [6].

For the compound `COc1ccccc1NC(=O)Nc1nc2nn(C)cc2c2nc(-c3ccco3)nn12`, the inhibitory constant (Ki) was determined as 0.45 µM at Adenosine receptor A1 [7], 0.0007 µM at Adenosine receptor A3 [9], 0.18 µM at Adenosine receptor A2a [10] and 0.223 µM on Adenosine receptor A2b [11]. Further, the IC50 (as a rule, the concentration needed to halve the response being measured) at Adenosine receptor A3 [8] was 0.0056 µM. Further, the Ratio in assay [5] was 319; in [6], 643.

Regarding `Cn1cc2c(nc(NC(=O)Nc3ccc(F)cc3)n3nc(-c4ccco4)nc23)n1`, the Ki on Adenosine receptor A2b [12] was 0.226 µM; at Adenosine receptor A1 [14], 0.7 µM; at Adenosine receptor A3 [15] it was 0.00034 µM; at Adenosine receptor A2a [16] it was 0.12 µM. At Adenosine receptor A3 [13], this compound had an IC50 of 0.003 µM. For the same compound, the Ratio in [5] worked out at 665; in assay [6], 2060.

As for `Cn1cc2c(nc(NC(=O)Nc3ccc4c(c3)OCO4)n3nc(-c4ccco4)nc23)n1`, the Ki on Adenosine receptor A1 [17] worked out at 1.02 µM; at Adenosine receptor A2b [18] it was 0.142 µM; at Adenosine receptor A2a [19], 0.68 µM; at Adenosine receptor A3 [21], 0.00024 µM. In addition, at Adenosine receptor A3 [20], the IC50 came out at 0.0032 µM. The Ratio worked out at 592 in assay [5] and 4230 in assay [6].

In the case of `CCCn1cc2c(nc(NC(=O)Nc3ccccc3OC)n3nc(-c4ccco4)nc23)n1`, the Ki turned out to be 0.165 µM at Adenosine receptor A2b [22], 0.25 µM at Adenosine receptor A1 [23], 0.1 µM at Adenosine receptor A2a [24] and 0.00034 µM at Adenosine receptor A3 [25]. In addition, the Ratio in assay [5] amounted to 485; in [6], 735.
